Screening results from PubChem BioAssay.
TRPC4 agonist: activators of mouse TRPC4 channel. Q9QUQ5. HEK293 TRPC4beta/mu-opioid, Fluo4 calcium fluorescence; hits give high values. B-score at 10 µM. actives 0.49% (n = 310,000). AID 2237;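 active means B-score above 5 SD of library B-scores, and initial fluorescence ratio not above library mean plus 5 SD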;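 further: positive B-score marks a calcium rise read as TRPC4 activation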
Target sequence (Q9QUQ5 whole entry, looked up): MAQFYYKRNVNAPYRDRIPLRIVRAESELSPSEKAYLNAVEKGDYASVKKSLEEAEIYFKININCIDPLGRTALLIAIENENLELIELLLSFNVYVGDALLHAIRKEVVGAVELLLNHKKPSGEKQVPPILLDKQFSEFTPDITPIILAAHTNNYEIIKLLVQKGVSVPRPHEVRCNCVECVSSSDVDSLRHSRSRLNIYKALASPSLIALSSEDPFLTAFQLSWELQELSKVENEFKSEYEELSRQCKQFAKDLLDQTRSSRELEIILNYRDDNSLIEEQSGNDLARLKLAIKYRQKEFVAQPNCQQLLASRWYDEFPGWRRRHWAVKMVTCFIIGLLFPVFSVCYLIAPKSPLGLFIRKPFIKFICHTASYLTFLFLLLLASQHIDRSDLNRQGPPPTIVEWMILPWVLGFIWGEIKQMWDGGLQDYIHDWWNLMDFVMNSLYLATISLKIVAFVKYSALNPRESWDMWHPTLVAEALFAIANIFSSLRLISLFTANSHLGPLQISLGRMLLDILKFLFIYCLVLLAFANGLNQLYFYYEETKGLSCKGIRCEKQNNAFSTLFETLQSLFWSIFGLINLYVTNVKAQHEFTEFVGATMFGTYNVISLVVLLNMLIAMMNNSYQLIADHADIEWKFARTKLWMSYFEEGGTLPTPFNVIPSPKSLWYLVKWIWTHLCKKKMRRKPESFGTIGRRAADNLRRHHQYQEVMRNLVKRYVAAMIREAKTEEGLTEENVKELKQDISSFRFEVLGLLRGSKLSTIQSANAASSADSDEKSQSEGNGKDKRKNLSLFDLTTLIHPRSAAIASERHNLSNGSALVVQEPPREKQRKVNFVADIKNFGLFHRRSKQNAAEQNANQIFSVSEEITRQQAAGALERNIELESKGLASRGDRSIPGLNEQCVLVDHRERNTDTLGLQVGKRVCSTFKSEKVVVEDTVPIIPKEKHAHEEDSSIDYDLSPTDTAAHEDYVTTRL
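Assay system: HEK293 stable line with TRPC4beta plus mu-opioid receptor; schedule: 45 min room-temperature Fluo4 loading, 110 s read; technique: kinetic Fluo4 calcium fluorescence; evaluation: integrated baseline-normalised fluorescence ratio, converted to per-well B score; controls: buffer (low) and maximal DAMGO (high)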
TRPC4 PAM: allosteric potentiators of mouse TRPC4 channel; Q9QUQ5; HEK293 TRPC4beta/mu-opioid, DAMGO EC20, Fluo-4 Ca2+ flux; hits give high values; B-score at 10 µM; actives 0.42% (n = 310,000); AID 2227;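 active means B-score of calcium response area above 5 SD of library B-scores, with initial fluorescence ratio within 5 SD of library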;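 further: B-score of integrated fluorescence ratio over time as area under calcium response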
TRPC6 inh: inhibitors of mouse TRPC6 channel; B-score at 10 µM; Q61143; actives 1.1% (n = 310,000); HEK293-TRPC6, membrane potential dye, ACh-evoked depolarization; hits give low values;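 active means B-score under library mean minus 3 SD, initial fluorescence not abnormally high, positive integrated signal ratio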;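 further: B-score derived from integrated fluorescence ratio over the kinetic read; more negative B-score means stronger inhibition of depolarization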
TRPC4 block: inhibitors of mouse TRPC4 channel; HEK293 TRPC4beta/mu-opioid, DAMGO-evoked Fluo4 calcium flux; hits give low values; B-score at 10 µM; actives 0.39% (n = 300,000);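 active means B-score over 3 SD under the library average, no early fluorescence shift, positive overall ratio signal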
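Assay system: Stable TRPC4beta/mu-opioid receptor HEK293 cells | Reagent: DAMGO in two steps, submaximal then maximal | Compound dosing: Single concentration per test compound | Signal: Fluo4 Ca2+ flux fluorescence | Evaluation: Per-well B score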
TRPC6 activator: activators of mouse TRPC6 channel; B-score at 10 µM; AID 2550; actives 0.13% (n = 310,000); HEK293-TRPC6 membrane potential dye fluorescence; hits give high values;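 active means B-score of the integrated fluorescence ratio above library mean plus 3 SD, and starting fluorescence ratio within library mean plus 5 SD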;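 further: higher score means more depolarization so channel activation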
Numbers without * were called inactive. Hits are enriched below; roughly 2.3% of the tested compounds scored in any of these assays.

For C/C(CC(=O)N(C(C)C)C(C)C)=N\NC(=O)COc1ccc(Cl)cc1Cl the results were TRPC4 agonist inactive, TRPC4 PAM inactive, TRPC6 inh inactive, TRPC4 block -6* and TRPC6 activator inactive.
Screening COc1ccc(N2CCN(C(=O)c3ccc(F)cc3)CC2)c([N+](=O)[O-])c1 returned TRPC4 agonist inactive, TRPC4 PAM inactive, TRPC6 inh inactive, TRPC4 block inactive and TRPC6 activator inactive.
For C=CCn1c(SCCN2CCOCC2)nc2c1c(=O)[nH]c(=O)n2C the results were TRPC4 agonist inactive, TRPC4 PAM 23*, TRPC6 inh inactive, TRPC4 block inactive and TRPC6 activator inactive.
Screening O=C(Nc1ccc(C2=NCCN2)cc1)c1ccc(Cl)c(C(=O)Nc2ccc(C3=NCCN3)cc2)c1 returned TRPC4 agonist inactive, TRPC4 PAM inactive, TRPC6 inh inactive, TRPC4 block inactive and TRPC6 activator 14.2*.
Screening COc1ccc(C(CNC(=O)c2cccc(NS(=O)(=O)c3ccc(Br)cc3)c2)N(C)C)cc1 (stereo unspecified) returned TRPC4 agonist 154*, TRPC4 PAM inactive, TRPC6 inh inactive, TRPC4 block inactive and TRPC6 activator inactive.
`COc1cc2c(cc1OC)C(C)N(CCN1C(=O)c3ccccc3C1=O)CC2` (stereo unspecified) gave TRPC4 agonist inactive, TRPC4 PAM inactive, TRPC6 inh inactive, TRPC4 block inactive and TRPC6 activator inactive.
Cc1ccc(-c2nn(-c3ccccc3)cc2CSC(=N)N)cc1 was read as TRPC4 agonist 68*, TRPC4 PAM inactive, TRPC6 inh inactive, TRPC4 block inactive and TRPC6 activator inactive.
Screening COc1ccc(C(=O)NNC(=O)CSc2nnc(-c3cccnc3)o2)cc1 returned TRPC4 agonist inactive, TRPC4 PAM inactive, TRPC6 inh inactive, TRPC4 block inactive and TRPC6 activator inactive.
`O=C(O)c1cc2nccc(-c3ccc(F)cc3)n2n1` gave TRPC4 agonist inactive, TRPC4 PAM inactive, TRPC6 inh inactive, TRPC4 block inactive and TRPC6 activator inactive.
Screening CCOc1ccccc1NC(=O)CN(c1ccc(OC)cc1)S(=O)(=O)c1c(C)[nH]c(=O)[nH]c1=O returned TRPC4 agonist inactive, TRPC4 PAM 20*, TRPC6 inh inactive, TRPC4 block inactive and TRPC6 activator inactive.
`O=C(Nc1ccccc1Oc1cccnc1)C1CCCN(Cc2cccc(Cl)c2)C1` (stereo unspecified) gave TRPC4 agonist inactive, TRPC4 PAM inactive, TRPC6 inh inactive, TRPC4 block -6* and TRPC6 activator inactive.
COc1cc(CN2CCCC(C(=O)Nc3ccccc3Oc3cccnc3)C2)ccc1F (stereo unspecified) was read as TRPC4 agonist inactive, TRPC4 PAM inactive, TRPC6 inh inactive, TRPC4 block inactive and TRPC6 activator inactive.
For c1cncc(-c2nc(NCCCn3ccnc3)c3ccccc3n2)c1 the results were TRPC4 agonist inactive, TRPC4 PAM inactive, TRPC6 inh inactive, TRPC4 block inactive and TRPC6 activator inactive.
Screening CC(C)=CCN1CCN(Cc2cccc3nonc23)CC1CCO (stereo unspecified) returned TRPC4 agonist inactive, TRPC4 PAM inactive, TRPC6 inh inactive, TRPC4 block -5* and TRPC6 activator inactive.
COc1ccc(/C(N)=N/OC(=O)CSc2ccccc2)cc1OC was read as TRPC4 agonist inactive, TRPC4 PAM inactive, TRPC6 inh inactive, TRPC4 block inactive and TRPC6 activator inactive.
CCN(CC)CCCNC(=O)CCC(=O)Nc1ccc2nc(N3CCCCC3)cc(C)c2c1 was read as TRPC4 agonist inactive, TRPC4 PAM inactive, TRPC6 inh inactive, TRPC4 block inactive and TRPC6 activator inactive.
Screening O=C(COc1cccc2ccccc12)N/N=C/c1ccccc1OCc1ccc(C(=O)O)cc1 returned TRPC4 agonist inactive, TRPC4 PAM inactive, TRPC6 inh inactive, TRPC4 block -5* and TRPC6 activator inactive.
Screening Cc1ccccc1-c1nc(CN2CCC(C(=O)NCc3cccs3)CC2)c(C)o1 returned TRPC4 agonist inactive, TRPC4 PAM inactive, TRPC6 inh inactive, TRPC4 block -6* and TRPC6 activator inactive.
For Cc1ccc(C)c(N2CCN(CCCNC(=O)Cn3c(=O)c4cccn4c4cccnc43)CC2)c1 the results were TRPC4 agonist inactive, TRPC4 PAM inactive, TRPC6 inh inactive, TRPC4 block -5* and TRPC6 activator inactive.
Screening COc1ccc(-n2c(O)c(/C=N/NS(=O)(=O)c3ccc(C)c([N+](=O)[O-])c3)c3ccccc3c2=O)cc1OC returned TRPC4 agonist 56*, TRPC4 PAM inactive, TRPC6 inh inactive, TRPC4 block inactive and TRPC6 activator inactive.
`CN(C)CCNc1ccc(Cl)cc1[N+](=O)[O-]` gave TRPC4 agonist inactive, TRPC4 PAM 21*, TRPC6 inh inactive, TRPC4 block inactive and TRPC6 activator inactive.
Screening O=c1c2nnn(-c3ccc(Br)cc3)c2ncn1Cc1ccccn1 returned TRPC4 agonist inactive, TRPC4 PAM inactive, TRPC6 inh inactive, TRPC4 block inactive and TRPC6 activator inactive.
`CSc1ccccc1C(=O)N1CCC2(CC1)CC(=O)c1ccccc1O2` gave TRPC4 agonist inactive, TRPC4 PAM inactive, TRPC6 inh inactive, TRPC4 block inactive and TRPC6 activator inactive.
CC(C)Cc1cc(C(=O)Nc2cc(C(F)(F)F)ccc2Cl)no1 was read as TRPC4 agonist inactive, TRPC4 PAM 10*, TRPC6 inh inactive, TRPC4 block inactive and TRPC6 activator inactive.
CN(C)CCn1c(N)nc2ccccc21 was read as TRPC4 agonist inactive, TRPC4 PAM 13*, TRPC6 inh inactive, TRPC4 block inactive and TRPC6 activator inactive.
For COc1ccc2c(Cl)c(-c3nnc4n3CCCCC4)sc2c1 the results were TRPC4 agonist 167*, TRPC4 PAM inactive, TRPC6 inh inactive, TRPC4 block inactive and TRPC6 activator inactive.
For O=C(c1ccc(OC2CCN(Cc3ccccc3C(F)(F)F)CC2)cc1)N1CCCCC1 the results were TRPC4 agonist inactive, TRPC4 PAM inactive, TRPC6 inh inactive, TRPC4 block inactive and TRPC6 activator inactive.
For CCS(=O)(=O)N1CCN(C(=O)c2ccc(-c3ccccc3)cc2)CC1 the results were TRPC4 agonist inactive, TRPC4 PAM inactive, TRPC6 inh inactive, TRPC4 block inactive and TRPC6 activator inactive.
`O=C(COC(=O)c1ccccc1Nc1cccc(C(F)(F)F)c1)NCc1ccco1` gave TRPC4 agonist inactive, TRPC4 PAM inactive, TRPC6 inh inactive, TRPC4 block inactive and TRPC6 activator inactive.
Screening CCOC(=O)N1CCN(C2CCCN(C(=O)c3cccc(N(C)C)c3)C2)CC1 (stereo unspecified) returned TRPC4 agonist inactive, TRPC4 PAM inactive, TRPC6 inh inactive, TRPC4 block inactive and TRPC6 activator inactive.
COc1ccc(C(CNC(=O)c2ccc(S(=O)(=O)N(C)C)cc2)N(C)C)cc1 (stereo unspecified) was read as TRPC4 agonist 242*, TRPC4 PAM inactive, TRPC6 inh inactive, TRPC4 block inactive and TRPC6 activator inactive.
